Test results taken from ChEMBL document CHEMBL1132279, “Axially chiral 1,7-naphthyridine-6-carboxamide derivatives as orally active tachykinin NK(1) receptor antagonists: synthesis, antagonistic activity, and effects on bladder functions” (J Med Chem, 1999).
Several values for one entry are separate records, joined by “and”; a condition that tells them apart may be missing. Equal values may be shown once.

Legend:
Cavia porcellus [1] = test: Effective dose that increased the bladder volume threshold of urethane anesthetized guinea pigs by 30%; format: functional
Summary of the method: (§1)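 Urethane-anesthetized guinea pigs; bladder volume threshold read before dosing (mean of last two stable trials as control) and again 10 min after iv injection. Compound in 80% DMSO, 0.1 mL/100 g body weight. Effect given as % rise in volume threshold over predrug value; ED30 is the dose raising threshold by 30%, with 6–12 animals per dose and 95% confidence limits.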

Cavia porcellus [2] = test: In vivo inhibition of capsaicin-induced plasma extravasation in the trachea of guinea pigs after intravenous administration; format: functional
Summary of the method: (§2)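 Male Hartley guinea pigs (n = 5–8) under pentobarbital 35 mg/kg ip. Compound given iv 5 min, or orally 60 min, before iv capsaicin (150 µg/kg) plus Evans blue (20 mg/kg) in ethanol-saline 3:7. After 10 min, animals were perfused with saline and the trachea weighed.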

Cavia porcellus [3] = test: In vivo inhibition of capsaicin-induced plasma extravasation in the trachea of guinea pigs after peroral administration; format: functional; details: po, read-out: ID50 (the source's name); summary of the method: as §2
Cavia porcellus [4] = test: Shut down time of distension induced rhythmic bladder contractions in urethane anesthetized guinea pigs after a intravenous dose of 0.3 mg/kg of the compound; format: functional
Summary of the method: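 Urethane-anesthetized guinea pigs; saline (39 °C) infused stepwise (0.2 mL) into the bladder via a dome needle until rhythmic isovolumetric contractions appeared. Compound in DMSO (0.05 mL/100 g) given iv at 0.3 mg/kg. Shutdown time (interval between contractions, 30 min cutoff) reported as mean ± SE, compared with the vehicle group mean by Dunnett's test.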

Cavia porcellus [5] = test: Inhibition of capsaicin-induced plasma extravasation in guinea pig trachea by peroral administration; format: functional; details: po, read-out: ID50 (the source's name); summary of the method: as §2
Substance-P receptor = Substance-P receptor (Homo sapiens, UniProt P25103); test: Tachykinin receptor 1 antagonistic activity as ability to inhibit [125I]BH-SP binding in human IM-9 cells (lymphoblast cells); format: cell-based
Substance-P receptor, sequence (P25103 whole entry): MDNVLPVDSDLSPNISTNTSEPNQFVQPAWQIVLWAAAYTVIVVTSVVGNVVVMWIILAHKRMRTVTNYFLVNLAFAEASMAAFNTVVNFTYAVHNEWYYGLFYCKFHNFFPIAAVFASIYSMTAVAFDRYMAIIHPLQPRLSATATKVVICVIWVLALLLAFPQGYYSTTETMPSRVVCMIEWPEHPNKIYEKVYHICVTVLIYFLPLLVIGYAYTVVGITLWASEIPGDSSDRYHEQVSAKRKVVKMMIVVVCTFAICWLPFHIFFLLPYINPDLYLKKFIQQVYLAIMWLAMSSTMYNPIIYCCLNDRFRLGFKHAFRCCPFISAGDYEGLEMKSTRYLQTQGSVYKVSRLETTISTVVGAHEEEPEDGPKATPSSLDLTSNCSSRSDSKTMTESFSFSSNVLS

Cavia porcellus [6] = test: Increased bladder volume threshold in urethane anesthetized guinea pigs by 30%; format: functional; summary of the method: as §1

IC50 (Substance-P receptor) [nM] | SMILES | ED30 (Cavia porcellus [1]) [mg/kg] | ED50 (Cavia porcellus [3]) [mg/kg] | Shutdown time (Cavia porcellus [4]) [min] | further results
 | Cc1ccc(-c2c3n(c(=O)c4ncccc24)CC[C@@H](C)CN(Cc2cc(C(F)(F)F)cc(C(F)(F)F)c2)C3=O)cc1 (stereo in doubt; (aR,9R)-8b) | 0.051 | 0.033 | 21.8 | ID50 (Cavia porcellus [2]): 0.0043 mg/kg
 | Cc1ccc(-c2c3n(c(=O)c4ncccc24)CC[C@@H](C)CN(Cc2cc(C(F)(F)F)cc(C(F)(F)F)c2)C3=O)cc1 (stereo in doubt; (aS,9R)-8b) |  |  |  | ID50 (Cavia porcellus [2]): 0.026 mg/kg
 | Cc1ccc(-c2c3n(c(=O)c4ncccc24)C[C@@H](C)CN(Cc2cc(C(F)(F)F)cc(C(F)(F)F)c2)C3=O)cc1 | 0.16 | 0.033 | 17.9 | 
0.85 | Cc1ccc(-c2c3n(c(=O)c4ncccc24)CCCN(Cc2cc(C(F)(F)F)cc(C(F)(F)F)c2)C3=O)cc1 | 0.37 |  | 10.1 | ED50 (Cavia porcellus [5]): 0.073 mg/kg
 | Cc1ccc(-c2c3n(c(=O)c4ncccc24)CCCCN(Cc2cc(C(F)(F)F)cc(C(F)(F)F)c2)C3=O)cc1 [7-(3,5-BIS-TRIFLUOROMETHYL-BENZYL)-5-P-TOLYL-8,9,10,11-TETRAHYDRO-7H-1,7,11A-TRIAZA-CYCLOOCTA[B]NAPHTHALENE-6,12-DIONE (ATROPISOMERIC MIX)] | 0.066 | 0.019 |  | Shutdown time (Cavia porcellus [4]; 0.3 mg/kg): 7.4 min and 19.2 min and 15.7 min
2.3 | Cc1ccc(-c2c3n(c(=O)c4ncccc24)CCN(Cc2cc(C(F)(F)F)cc(C(F)(F)F)c2)C3=O)cc1 |  |  |  | 
 | Cc1ccc(-c2c3n(c(=O)c4ncccc24)CC[C@H](C)CN(Cc2cc(C(F)(F)F)cc(C(F)(F)F)c2)C3=O)cc1 (stereo in doubt; (aS,9S)-8b) [7-(3,5-BIS-TRIFLUOROMETHYL-BENZYL)-9-METHYL-5-P-TOLYL-8,9,10,11-TETRAHYDRO-7H-1,7,11A-TRIAZA-CYCLOOCTA[B]NAPHTHALENE-6,12-DIONE (ATROPISOMERIC MIX)] |  |  | 6.7 | ED50 (Cavia porcellus [2]; Cavia porcellus, Plasma, iv, read-out: ID50 (the source's name)): > 0.3 mg/kg
1.8 | Cc1ccc(-c2c3n(c(=O)c4ncccc24)CCCCCN(Cc2cc(C(F)(F)F)cc(C(F)(F)F)c2)C3=O)cc1 | 0.086 | 0.04 | 17.1 | 
9.5 | Cc1ccc(-c2c3n(c(=O)c4ncccc24)C[C@H](C)CN(Cc2cc(C(F)(F)F)cc(C(F)(F)F)c2)C3=O)cc1 |  |  | 5.9 | 
 | Cc1ccc(-c2c(C(=O)N(C)Cc3cc(C(F)(F)F)cc(C(F)(F)F)c3)n(C)c(=O)c3ncccc23)cc1 [7-METHYL-8-OXO-5-P-TOLYL-7,8-DIHYDRO-[1,7]NAPHTHYRIDINE-6-CARBOXYLIC ACID (3,5-BIS-TRIFLUOROMETHYL-BENZYL)-METHYL-AMIDE (STRUCTURAL MIX)] |  | 0.11 |  | ED30 (Cavia porcellus [6]): 0.1 mg/kg; Shutdown time (Cavia porcellus [4]; 0.3 mg/kg): 12.9 min [middle of 4 runs]
